The text below walks through data of publication PMC9080015 (RSC Advances, 2018).

A word on the IC50: it is the midpoint of a concentration-inhibition curve.

Structures are written as SMILES.

Series [1] deals with MCF-7/1B1 cells. Format: cell-based, human. An outline of the steps: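 MCF-7/1B1 cells were made by incubating parental MCF-7 with 10 nM TCDD for five days, then seeded at about 3000 cells/well in RPMI 1640/10% FBS for 24 h. Screen: 20 μM docetaxel alone or with 10 μM test compound. […] MTT read at 490 nm. Non-linear regression fit; mean ± SD of three independent measurements; Student's t test.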

Series [2] has as its system parental MCF-7 cells. The series can be described thus: MTT anti-proliferation assay in parental MCF-7 cells. Format: cell-based. The following applies: Homo sapiens, MCF7, read-out: IC50 of docetaxel in parental MCF-7 cells. An outline of the steps: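 Parental MCF-7 cells were grown in RPMI 1640 with 10% FBS at 37 °C and 5% CO2. About 3000 cells/well were seeded and left 24 h, then exposed to six docetaxel concentrations. MTT read-out was absorbance at 490 nm. IC50 came from non-linear regression (log inhibitor vs normalized response, variable slope).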

Series [3] addresses T1, CYP1A1 (Homo sapiens, UniProt P04798).
T1 sequence (P04798 1-512): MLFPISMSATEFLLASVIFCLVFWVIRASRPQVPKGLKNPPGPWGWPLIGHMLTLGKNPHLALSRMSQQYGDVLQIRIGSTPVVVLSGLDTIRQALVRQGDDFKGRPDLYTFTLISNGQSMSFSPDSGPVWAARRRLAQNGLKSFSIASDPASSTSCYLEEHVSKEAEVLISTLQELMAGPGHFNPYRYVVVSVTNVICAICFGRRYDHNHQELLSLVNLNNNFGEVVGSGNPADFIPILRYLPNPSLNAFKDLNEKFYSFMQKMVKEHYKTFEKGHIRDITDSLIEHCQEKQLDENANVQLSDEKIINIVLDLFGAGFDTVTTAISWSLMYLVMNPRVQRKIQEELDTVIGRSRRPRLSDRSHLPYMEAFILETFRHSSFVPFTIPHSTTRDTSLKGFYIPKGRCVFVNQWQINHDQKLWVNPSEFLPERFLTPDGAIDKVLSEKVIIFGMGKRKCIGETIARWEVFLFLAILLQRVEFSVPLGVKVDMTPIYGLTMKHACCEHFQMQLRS
The series can be described thus: EROD assay, recombinant human CYP1A1 inhibition. It is filed as biochemical. An outline of the steps:
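Supersomes with P450 reductase. Test compound is taken from 10 mM DMSO stock into Tris–HCl pH 7.4 (final DMSO <1% v/v), at several concentrations. Methanol stop. Resorufin fluorescence read at ex 544/em 590 nm. IC50 from nonlinear regression, log(inhibitor) vs normalized response, variable slope.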

Series [4] deals with CYP1A2. The following applies: read-out: IC50 CYP1A2; recombinant human enzyme; cited from earlier work.
In series [5] the test system is CYP1A1. Conditions: read-out: IC50 CYP1A1; cited from earlier work.
Series [6] addresses T2, recombinant human CYP1B1 (Homo sapiens, UniProt Q16678).
T2 sequence (Q16678 1-543): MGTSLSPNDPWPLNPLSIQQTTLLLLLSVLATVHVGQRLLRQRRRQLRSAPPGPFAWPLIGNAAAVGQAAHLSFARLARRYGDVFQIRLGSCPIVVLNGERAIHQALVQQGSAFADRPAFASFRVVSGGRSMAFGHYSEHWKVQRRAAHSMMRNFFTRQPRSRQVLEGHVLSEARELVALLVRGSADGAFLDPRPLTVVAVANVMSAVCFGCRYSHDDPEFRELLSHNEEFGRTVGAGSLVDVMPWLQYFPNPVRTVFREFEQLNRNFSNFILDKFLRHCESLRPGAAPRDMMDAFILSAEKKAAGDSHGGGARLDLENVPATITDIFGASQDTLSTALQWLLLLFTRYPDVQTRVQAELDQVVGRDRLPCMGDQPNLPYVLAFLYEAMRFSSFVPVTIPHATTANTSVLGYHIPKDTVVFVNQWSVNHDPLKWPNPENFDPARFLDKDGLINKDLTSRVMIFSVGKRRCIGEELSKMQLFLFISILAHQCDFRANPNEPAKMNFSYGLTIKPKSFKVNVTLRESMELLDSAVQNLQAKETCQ
Briefly: EROD assay, recombinant human CYP1B1 inhibition. Format: biochemical. The following applies: for IC50 ratio 1A1/1B1: selectivity for CYP1B1 over CYP1A1; for IC50 ratio 1A2/1B1: selectivity for CYP1B1 over CYP1A2.

Series [7] deals with T3, CYP1A2 (Homo sapiens, UniProt P05177).
T3 sequence (P05177 2-516 limits assumed): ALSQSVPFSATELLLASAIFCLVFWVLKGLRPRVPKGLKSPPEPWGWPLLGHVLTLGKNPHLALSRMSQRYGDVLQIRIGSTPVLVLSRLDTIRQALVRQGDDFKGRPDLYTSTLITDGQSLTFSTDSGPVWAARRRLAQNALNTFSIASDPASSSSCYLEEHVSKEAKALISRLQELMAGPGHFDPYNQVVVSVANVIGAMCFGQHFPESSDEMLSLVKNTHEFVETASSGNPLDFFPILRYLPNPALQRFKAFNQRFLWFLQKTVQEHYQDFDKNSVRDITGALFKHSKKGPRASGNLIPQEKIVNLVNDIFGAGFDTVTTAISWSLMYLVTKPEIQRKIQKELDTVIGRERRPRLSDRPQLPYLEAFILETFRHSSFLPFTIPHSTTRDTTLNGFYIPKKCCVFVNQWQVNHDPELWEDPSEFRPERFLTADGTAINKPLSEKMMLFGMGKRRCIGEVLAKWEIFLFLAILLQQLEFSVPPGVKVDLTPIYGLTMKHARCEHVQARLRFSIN
Briefly: EROD assay, recombinant human CYP1A2 inhibition. It is filed as biochemical.

On to `CC(=O)O[C@@]12CO[C@@H]1C[C@H](O)[C@@]1(C)C(=O)[C@H](O)C3=C(C)[C@@H](OC(=O)[C@H](O)[C@@H](NC(=O)OC(C)(C)C)c4ccccc4)C[C@@](O)([C@@H](OC(=O)c4ccccc4)[C@H]21)C3(C)C` [docetaxel, reference compound], for which the “fold resistance of MCF-7/1B1 cells to docetaxel versus parental MCF-7 cells” value in series [1] was 5 fold. Also, the half-maximal inhibitory concentration (IC50) in series [2] was found to be 29.5 µM.

As for `O=c1cc(-c2ccccc2)oc2c1ccc1ccccc12` [ANF, α-Naphthoflavone], the half-inhibitory concentration (IC50) in series [3] is 0.0628 µM; in series [4] it was […]; in series [5], 0.06 µM.

In the case of `COc1cc([C@@H]2Nc3c(ccc4ccccc34)C(=O)[C@@H]2O)cc(OC)c1OC` [Compound 2b, (2S,3R) 3-Hydroxy-2-(3,4,5-trimethoxyphenyl)-2,3-dihydrobenzo[h]quinolin-4(1H)-one], the concentration for half-maximal inhibition (IC50) in series [6] is 0.303 µM; in series [3], 1.16 µM; in series [7], > 5 µM. For the same compound, the “IC50 ratio 1A1/1B1” value in series [6] amounted to 3.8. Further, the “IC50 ratio 1A2/1B1” value in series [6] is listed as >16.5.

Take `COc1cc2c(=O)cc(-c3cccc(Br)c3)[nH]c2c2c(OC)cccc12` [Compound 5e, 2-(3-Bromophenyl)-6,10-dimethoxybenzo[h]quinolin-4(1H)-one]: in series [6], the “IC50 ratio 1A1/1B1” value is 5.5. Moreover, in series [1] (MCF-7/1B1 cells, varying concentrations, no docetaxel), the “antiproliferative activity of the compound alone” value is given as “a significant antiproliferative activity was not observed”.

As to `O=C1CC(c2ccccc2F)Nc2c1ccc1ccccc21` (stereo not shown) [Compound 1c, 2-(2-Fluorophenyl)-2,3-dihydrobenzo[h]quinolin-4(1H)-one], in series [6], the IC50 was determined as 0.139 µM, the “IC50 ratio 1A1/1B1” value is 4.1 and the “IC50 ratio 1A2/1B1” value was determined as 7.9. In series [3], the IC50 came out at 0.578 µM. Also, the IC50 in series [7] was 1.1 µM.

On to `O=c1c(O)c(-c2ccc(F)cc2)[nH]c2c1ccc1ccccc12` [Compound 3d, 2-(4-Fluorophenyl)-3-hydroxybenzo[h]quinolin-4(1H)-one], for which, in series [6], the half-inhibitory concentration (IC50) turned out to be 0.0933 µM, the “IC50 ratio 1A1/1B1” value is 3.6 and the “IC50 ratio 1A2/1B1” value is >53.6. Besides, the IC50 in series [3] turned out to be 0.334 µM. Moreover, in series [7], the concentration for half-maximal inhibition (IC50) was > 5 µM.
